ChEMBL document CHEMBL3045304, “Sesquiterpene lactones with potential use as natural herbicide models. 2. guaianolides” (2000)
Activity calls are given as the source filed them. The calls are words filed in the database; no cut-off is given here.

How the values were obtained:
Lactuca sativa [1] = test: Stimulation of root length of Lactuca sativa cv. Roman (lettuce) at 0.1 mM or 1 mM after 5 days relative to untreated control; type: functional
How it was run: (§1)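 Lettuce and tomato seeds, 25 per dish on filter paper, received 5 mL test solution. Incubation was 5 days in the dark at 25 °C, with four replicates per concentration. Solutions were made at 10^-3 or 10^-4 M in 10 mM MES, diluted serially, and adjusted to pH 6.0. Parallel controls were run. Results are % difference from control.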

Solanum lycopersicum [2] = test: Inhibition of germination of Solanum lycopersicum cv. Tres Cantos (tomato) at 0.1 mM or 1 mM after 5 days relative to untreated control; type: functional; how it was run: as §1
Allium cepa [3] = test: Inhibition of hypocotyl length of Allium cepa cv. Valenciana (onion) at 0.1 mM or 1 mM after 7 days relative to untreated control
Triticum aestivum [4] = test: Stimulation of hypocotyl length of Triticum aestivum cv. Cortex (wheat) at 0.1 mM or 1 mM after 5 days relative to untreated control; type: functional
How it was run: (§2)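 Wheat: 10 seeds per dish on filter paper with 5 mL test solution, 5 days in the dark at 25 °C, 10 replicates per concentration. Stock test solutions were 10^-3 or 10^-4 M in 10 mM MES, with lower levels made by dilution, all at pH 6.0. Parallel controls were run. Output is % difference from control.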

Lepidium sativum [5] = test: Inhibition of hypocotyl length of Lepidium sativum at 0.1 mM or 1 mM after 5 days relative to untreated control; type: functional
Lactuca sativa [6] = test: Inhibition of germination of Lactuca sativa cv. Roman (lettuce) at 0.1 mM or 1 mM after 5 days relative to untreated control; type: functional; how it was run: as §1
Solanum lycopersicum [7] = test: Inhibition of root length of Solanum lycopersicum cv. Tres Cantos (tomato) at 0.1 mM or 1 mM after 5 days relative to untreated control; type: functional; how it was run: as §1
Triticum aestivum [8] = test: Stimulation of germination of Triticum aestivum cv. Cortex (wheat) at 0.1 mM or 1 mM after 5 days relative to untreated control; type: functional; how it was run: as §2
Triticum aestivum [9] = test: Inhibition of germination of Triticum aestivum cv. Cortex (wheat) at 0.1 mM or 1 mM after 5 days relative to untreated control; type: functional; how it was run: as §2
Triticum aestivum [10] = test: Inhibition of hypocotyl length of Triticum aestivum cv. Cortex (wheat) at 0.1 mM or 1 mM after 5 days relative to untreated control; type: functional; how it was run: as §2
Allium cepa [11] = test: Stimulation of hypocotyl length of Allium cepa cv. Valenciana (onion) at 0.1 mM or 1 mM after 7 days relative to untreated control
Allium cepa [12] = test: Inhibition of root length of Allium cepa cv. Valenciana (onion) at 0.1 mM or 1 mM after 5 days relative to untreated control; type: functional
Allium cepa [13] = test: Stimulation of root length of Allium cepa cv. Valenciana (onion) at 0.1 mM or 1 mM after 7 days relative to untreated control
Lepidium sativum [14] = test: Inhibition of germination of Lepidium sativum at 0.1 mM or 1 mM after 4 days relative to untreated control
Allium cepa [15] = test: Inhibition of germination of Allium cepa cv. Valenciana (onion) at 0.1 mM or 1 mM after 5 days relative to untreated control; type: functional
Lepidium sativum [16] = test: Stimulation of root length of Lepidium sativum at 0.1 mM or 1 mM after 5 days relative to untreated control; type: functional
Allium cepa [17] = test: Stimulation of germination of Allium cepa cv. Valenciana (onion) at 0.1 mM or 1 mM after 5 days relative to untreated control; type: functional
Lactuca sativa [18] = test: Inhibition of hypocotyl length of Lactuca sativa cv. Roman (lettuce) at 0.1 mM or 1 mM after 5 days relative to untreated control; type: functional; how it was run: as §1
Lactuca sativa [19] = test: Stimulation of germination of Lactuca sativa cv. Roman (lettuce) at 0.1 mM or 1 mM after 5 days relative to untreated control; type: functional; how it was run: as §1
Solanum lycopersicum [20] = test: Inhibition of hypocotyl length of Solanum lycopersicum cv. Tres Cantos (tomato) at 0.1 mM or 1 mM after 5 days relative to untreated control; type: functional; how it was run: as §1
Lactuca sativa [21] = test: Stimulation of hypocotyl length of Lactuca sativa cv. Roman (lettuce) at 0.1 mM or 1 mM after 5 days relative to untreated control; type: functional; how it was run: as §1
Lepidium sativum [22] = test: Stimulation of hypocotyl length of Lepidium sativum at 0.1 mM or 1 mM after 5 days relative to untreated control; type: functional
Triticum aestivum [23] = test: Inhibition of root length of Triticum aestivum cv. Cortex (wheat) at 0.1 mM or 1 mM after 5 days relative to untreated control; type: functional; how it was run: as §2
Solanum lycopersicum [24] = test: Stimulation of root length of Solanum lycopersicum cv. Tres Cantos (tomato) at 0.1 mM or 1 mM after 5 days relative to untreated control; type: functional; how it was run: as §1
Triticum aestivum [25] = test: Stimulation of root length of Triticum aestivum cv. Cortex (wheat) at 0.1 mM or 1 mM after 5 days relative to untreated control; type: functional; how it was run: as §2
Lepidium sativum [26] = test: Inhibition of root length of Lepidium sativum at 0.1 mM or 1 mM after 4 days relative to untreated control
Solanum lycopersicum [27] = test: Stimulation of hypocotyl length of Solanum lycopersicum cv. Tres Cantos (tomato) at 0.1 mM or 1 mM after 5 days relative to untreated control; type: functional; how it was run: as §1
Solanum lycopersicum [28] = test: Stimulation of germination of Solanum lycopersicum cv. Tres Cantos (tomato) at 0.1 mM or 1 mM after 5 days relative to untreated control; type: functional; how it was run: as §1
Lactuca sativa [29] = test: Inhibition of root length of Lactuca sativa cv. Roman (lettuce) at 0.1 mM or 1 mM after 5 days relative to untreated control; type: functional; how it was run: as §1

Q: What does the source list for C=C1CC[C@H]2C(=C)CC[C@@H]3[C@H](OC(=O)[C@]3(O)CO)[C@@H]12?
A: Activity (Lactuca sativa [1]): inactive; inhibition (INH) (Solanum lycopersicum [2]): <20%; inhibition (Allium cepa [3]): inactive; Activity (Triticum aestivum [4]): inactive; inhibition (Lepidium sativum [5]): inactive; inhibition (Lactuca sativa [6]): inactive; inhibition (Solanum lycopersicum [7]): inactive; Activity (Triticum aestivum [8]): <20%; inhibition (INH) (Triticum aestivum [9]): <20%; inhibition (Triticum aestivum [10]): inactive; Activity (Allium cepa [11]): inactive; inhibition (Allium cepa [12]): inactive; Activity (Allium cepa [13]): inactive; Activity (Lepidium sativum [14]): inactive; inhibition (Lepidium sativum [14]): inactive; inhibition (Allium cepa [15]): inactive; Activity (Lepidium sativum [16]): inactive; Activity (Allium cepa [17]): inactive; inhibition (INH) (Lactuca sativa [18]): <20%; Activity (Lactuca sativa [19]): inactive; inhibition (Solanum lycopersicum [20]): inactive; Activity (Lactuca sativa [21]): <20%; Activity (Lepidium sativum [22]): inactive; inhibition (Triticum aestivum [23]): inactive; Activity (Solanum lycopersicum [24]): inactive; Activity (Triticum aestivum [25]): inactive; inhibition (Lepidium sativum [26]): inactive; Activity (Solanum lycopersicum [27]): inactive; Activity (Solanum lycopersicum [28]): <20%; inhibition (Lactuca sativa [29]): inactive
